# An excerpt weighted towards active compounds, which were near 3.7% of everything screened.
# EBI2 block: EBI2 receptor antagonists, beta-arrestin recruitment, primary screen, cell-based, luminescence, 7a,25-OHC stimulation, uHTS; 7a,25-OHC stimulated; 360,000 compounds, 0.81% hits; inhibition, % at 5 µM; G-protein coupled receptor 183 (Homo sapiens), P32249; in the data active = inhibition above about 38%;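 also: enzyme fragment complementation signal reports receptor beta-arrestin coupling in cells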
# Target sequence (P32249 whole entry, looked up, the tested form may be a part): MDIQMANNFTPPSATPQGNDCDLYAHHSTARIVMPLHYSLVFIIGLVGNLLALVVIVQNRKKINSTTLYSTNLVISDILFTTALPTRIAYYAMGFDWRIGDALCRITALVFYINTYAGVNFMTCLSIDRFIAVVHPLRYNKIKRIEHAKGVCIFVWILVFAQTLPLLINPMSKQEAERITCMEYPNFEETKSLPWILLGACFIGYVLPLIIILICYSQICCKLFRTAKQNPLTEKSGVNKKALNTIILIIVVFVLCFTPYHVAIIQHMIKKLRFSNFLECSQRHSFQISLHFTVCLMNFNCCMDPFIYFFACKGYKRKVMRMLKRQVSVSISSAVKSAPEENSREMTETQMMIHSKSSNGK
# MC4R ag barr: MC4R agonists recruiting beta-arrestin, primary screen, cell-based, luminescence, agonist arm of biased-ligand search; activation, % at 8.9 µM; Melanocortin receptor 4 (Homo sapiens), P32245; AID 540308, 2011; U2OS MC4R beta-arrestin complementation; percent of melanotan II response, DMSO zero; 360,000 compounds, 0.98% hits;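 active = activation above a per-plate cutoff, the mean activation of sample wells on that plate plus 3 SD, cut at about 8% in these data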
# MC4R antagonist: MC4R antagonists of cAMP signaling, primary screen, cell-based, TR-FRET, antagonist arm of biased-ligand search. Melanocortin receptor 4 (Homo sapiens), P32245. MC4R-expressing cells, MTII-stimulated cAMP, LANCE TR-FRET. AID 540295, 2011. inhibition, % at 6.5 µM. 360,000 compounds, 0.48% hits;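 active = inhibition above its plate's cutoff, the mean of tested wells on that plate plus 3 SD, cut at about 29% in these data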
#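 system = U2OS cells with stable human MC4R expression | also added = Melanotan II challenge after compound preincubation | dosing = one concentration, 6.5 µM nominal | incubation = compound 30 min, challenge 1 h, detection 1 h | measured by = TR-FRET with Eu-cAMP and labeled anti-cAMP, 671 nm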
# Exocytosis inh: LAMP-1 surface exposure blockers, TALL-104 cells – cell-based, flow cytometry, MLPCN library, primary screen. TALL-104 LAMP-1 surface exposure; cells stimulated with thapsigargin and PMA. inhibition, % at 10 µM. 360,000 compounds, 0.66% hits. AID 651702, 2012;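 active = inhibition above about 55%, limit read from the data; inconclusive = no clear call, values can overlap the other calls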
# Myeloid diff 2: induction of myeloid progenitor differentiation, primary screen, cell-based, flow cytometry, MLPCN library; ER-HoxA9 myeloid progenitors, lysozyme-GFP differentiation; calls only at 10 µM; 360,000 compounds, 1% hits; AID 624256, 2012;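 active = normalized GFP-positive differentiation at or above the plate's own cutoff, the solvent-only control mean plus 3 SD; inconclusive = no clear call, values can overlap the other calls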;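 also: cells exposed to compound for four days before flow analysis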
# Hits are given with their value; – = inactive; ? = inconclusive; · = not tested or not shown; + = active, no number.
SMILES,EBI2 block,MC4R ag barr,MC4R antagonist,Exocytosis inh,Myeloid diff 2
S=C(NCc1ccc(Cl)cc1Cl)Nc1ccccc1,–,8.9,–,–,–
CC(=O)OCC(=O)Nc1ccc([N+](=O)[O-])cc1Cl,–,–,–,–,–
Cc1ccc(Cn2c(NCCc3ccccc3)nc3c2c(=O)n(C)c(=O)n3C)cc1,–,–,–,–,+
Cc1ccc(C(O)P(=O)(OCCC(C)C)c2ccc(N(C)C)cc2)cc1 (stereo not drawn),–,–,–,60,–
CCCCOC(=O)c1[nH]c2c(c1C)C(=O)CC(c1cc(OC)c(OC)c(OC)c1)C2 (stereo not drawn),–,–,–,–,+
COc1ccc2[nH]c3c(Cl)ncnc3c2c1,–,–,–,–,–
O=c1[nH]c2ccsc2c(=O)n1CCO,–,–,–,–,–
COc1cccc2cc(-c3nc4ccccc4o3)c(=O)oc12,–,–,–,–,+
O=C(N/N=C/c1cc(Br)c(O)c(Br)c1O)c1cccnc1,–,–,–,65,–
O=C(Nc1nc2c(s1)CN(Cc1ccccc1)CC2)c1cccc(S(=O)(=O)N2CCc3ccccc32)c1,–,–,–,–,+
O=C(c1cc(COc2cccc(C(F)(F)F)c2)on1)N1C[C@H]2CC[C@H]1C2,–,–,–,–,–
O=C(NCC(c1ccco1)N1CCCCC1)c1ccc([N+](=O)[O-])s1 (stereo not drawn),–,–,–,–,+
CCc1ccc2nc(SCC(=O)Nc3ccccc3N3CCOCC3)c(C#N)cc2c1,–,–,–,–,+
C[C@@H](C(=O)Nc1ccc2ccccc2c1)[C@@H]1C[C@@]1(C)[C@@H](NC(=O)c1ccccc1)c1ccccc1,54,–,–,–,–
O=C(c1ccc(Cl)cc1)c1c[nH]c(C(=O)NNc2cccc(Cl)n2)c1,–,8.3,–,–,–
CC(=O)c1cccc(OCc2cc(C(=O)N3C[C@H]4CC[C@H]3C4)no2)c1,–,–,–,–,+
Fc1ccccc1-c1ccc(/C=N/Nc2nc3ccccc3[nH]2)o1,–,–,–,70.5,–
Cc1ccc(S(=O)(=O)N2CCN(C(=O)CCOc3cc(C)ccc3C)CC2)cc1,–,–,–,–,–
Cc1cc(Oc2ccc(Br)cc2)nc(SCC(=O)c2ccccc2)n1,–,8.6,–,–,–
O=C1NC(=O)/C(=C/c2cccc([N+](=O)[O-])c2)N1,–,–,–,–,–
CCOC(=O)Cn1c(=O)c(-c2cc(Br)ccc2N)nc2ccccc21,–,–,–,–,+
Cc1sc2ncnc(NCC(O)c3ccc([N+](=O)[O-])cc3)c2c1C (stereo not drawn),–,–,–,–,?
CCn1c2ccccc2c2cc(NC(=O)CSc3nnnn3-c3ccccc3)ccc21,–,8.7,–,–,–
CCOC(=O)N1C2C=C(C)[C@@H]2[C@@H]2CC(=O)N21 (stereo partly drawn),–,–,–,–,–
Cc1ccc2c(CC(=O)N3CCN(S(=O)(=O)c4ccccc4)CC3)coc2c1,–,–,–,–,–
SMILES,EBI2 block,MC4R ag barr,MC4R antagonist,Exocytosis inh,Myeloid diff 2
Cc1cc(C)nc(N2C(=O)CC(C(=O)O)NC2=NCCc2c[nH]c3ccccc23)n1 (stereo not drawn),–,–,–,–,–
C[Si](C)(C)n1ccnc1,–,–,–,–,–
CC(C)(CCC(=S)N1CCOCC1)c1ccccc1,–,–,–,–,–
N#CCSc1ccccc1NC(=O)COc1ccc(-c2nnco2)cc1,–,–,–,–,+
O=C(/C=C/c1cccc(Cl)c1)c1ccc([N+](=O)[O-])o1,–,–,34,–,–
CCOC(=O)c1c(CN2CCN(c3ccccc3)CC2)oc2ccc(O)cc12,–,–,–,–,–
NC(=O)c1cc(-c2ccccc2)sc1NC(=O)Cc1ccc(S(=O)(=O)N2CCOCC2)s1,49.7,–,–,–,–
CC1=C/C(=N\OC(=O)/C=C/c2ccccc2)C(C)=CC1=O,–,–,–,–,+
O=C1CCCC2=C1C(c1ccco1)Nc1ccc3ccccc3c12 (stereo not drawn),–,–,–,–,+
CCOc1ccccc1CNn1nnnc1N,–,–,–,–,+
O=Nc1c(O)c2ccccc2c2ccccc12,–,–,–,–,?
Cc1cc(C)n(C(=O)c2cccc(S(=O)(=O)N3CCOCC3)c2)n1,–,–,–,–,–
Cn1nnnc1Sc1ncnc2scc(-c3ccccc3Br)c12,–,–,–,–,+
CCN1C/C(=C/c2cccc([N+](=O)[O-])c2)C(=O)/C(=C/c2cccc([N+](=O)[O-])c2)C1,–,–,–,64,?
O=C(CN1C2CCCC1CC(NC(=O)C1CCCCC1)C2)Nc1ccccc1C(F)(F)F (stereo not drawn),–,–,–,–,+
Clc1ccc(OCc2nn3c(-c4ccccc4)nnc3s2)c(Cl)c1,–,8.9,–,–,–
CN1CCN(CCCC(=O)c2ccc(C3CCCC3)cc2)CC1,–,–,–,–,–
CCN1C(=O)/C(=C/C=C2\N(CC)c3cc(S(=O)(=O)N(C)C)ccc3N2c2ccccc2)SC1=S,–,–,–,–,+
Cc1ccc(/C=C/C(=O)N2CC(C)CC(C)C2)o1 (stereo not drawn),–,–,–,102,–
COc1ccc(NC(=O)c2cc(-c3ccc(C)o3)nc3ccccc23)cc1OC,–,–,–,63.7,–
Cc1ccc(C)c(N(CC(=O)N/N=C/c2ccc(-c3ccc([N+](=O)[O-])cc3)o2)S(=O)(=O)c2ccccc2)c1,–,–,–,–,–
COc1ccc(C(C(=O)Nc2ccc(F)cc2)N2CCN(c3cccc(C(F)(F)F)n3)CC2)cc1 (stereo not drawn),–,·,·,–,–
Clc1ccc(C=Cc2ccccn2)c(Cl)c1,–,–,–,–,–
Cc1ccc(/C=N/N2C(=O)c3ccccc3NC2c2ccc(C)cc2)cc1 (stereo not drawn),–,–,–,–,+
Cc1cnc(CNC(=O)c2ccc3sc([C@H]4C[C@H](O)[C@@H](CO)O4)nc3c2)cn1,–,–,–,–,–
SMILES,EBI2 block,MC4R ag barr,MC4R antagonist,Exocytosis inh,Myeloid diff 2
CO[C@H]1CN(C)C(=O)c2cc(NC(=O)C3CCCC3)ccc2OC[C@@H](C)NC[C@H]1C,–,·,·,–,–
Cc1ccc(C(C(=O)NCc2ccc(F)cc2)N(Cc2ccco2)C(=O)c2snc(C(N)=O)c2N)o1 (stereo not drawn),–,–,–,74,–
CCC1Nc2ncnc(N3CCCCC3)c2N(Cc2ccc(Cl)cc2)C1=O (stereo not drawn),–,–,–,–,–
Cc1csc2c(=O)n(CCO)c(=O)[nH]c12,–,–,–,–,–
O=Nc1c(-c2cccc([N+](=O)[O-])c2)nc2ncccn12,–,–,–,74,·
COc1cc(OC)c(C(=O)C=Cc2ccc(OC)c(OC)c2)c(OC)c1,–,–,–,73,–

# Source: PubChem BioAssay
